APJ ag: activates the human apelin receptor APJ | P35414 | activation, % at 20 µM | hit rate 0.11% among 330,000 | CHO-K1 APJ PathHunter beta-arrestin, luminescence; 0% DMSO wells, 100% apelin;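 active = activation more than six SD over the plate average, tested at 20 µM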;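 note: 0% = DMSO alone and 100% = apelin-13 at 10 nM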
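Test system: CHO-K1 APJ beta-arrestin complementation cell line. Amount: cell density 1000 per well. Controls: DMSO negative, 10 nM Apelin-13 positive. Signal: luminescent beta-gal fragment complementation, chemiluminescent substrate. Read-out basis: agonist-driven arrestin binding to APJ. Timing: compound stimulation 90 min at 25 °C, detection 60 min.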
m5-HT2A agonist: agonists of mouse serotonin 5-HT2A receptor (HTR2A). CHO-K1 mHTR2A beta-arrestin complementation, luminescence; percent of 30 µM serotonin response. P35363. activation, % at 7.6 µM. hit rate 0.66% among 360,000;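 active = activation above a run cutoff, the mean activation of all tested compounds plus 3 SD, cut at about 14% in these data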;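 note: 0% = plate median of compound wells and 100% = 30 µM serotonin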
CXCR6 inh: blocks human CXCR6 beta-arrestin recruitment | CHO-K1 PathHunter CXCR6 beta-arrestin, luminescence | O00574 | hit rate 0.36% among 360,000 | inhibition, % at 20 µM; in the data active = inhibition above about 34%, passing the limit was not always enough;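 note: antagonist mode with CXCL16 agonist at 10 nM final; 0% = 10 nM CXCL16 with DMSO and 100% = unstimulated wells without agonist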
EBI2 block: blocks human EBI2 receptor beta-arrestin signaling. AID 651636. hit rate 0.81% among 360,000. inhibition, % at 5 µM. EBI2 beta-arrestin recruitment, luminescence, 7a,25-OHC stimulated; in the data active = inhibition above about 38%;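 note: enzyme fragment complementation signal reports receptor beta-arrestin coupling in cells; 0% = agonist plus DMSO wells and 100% = wells without agonist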
Target sequence (P32249 whole entry, looked up, the tested form may be a part): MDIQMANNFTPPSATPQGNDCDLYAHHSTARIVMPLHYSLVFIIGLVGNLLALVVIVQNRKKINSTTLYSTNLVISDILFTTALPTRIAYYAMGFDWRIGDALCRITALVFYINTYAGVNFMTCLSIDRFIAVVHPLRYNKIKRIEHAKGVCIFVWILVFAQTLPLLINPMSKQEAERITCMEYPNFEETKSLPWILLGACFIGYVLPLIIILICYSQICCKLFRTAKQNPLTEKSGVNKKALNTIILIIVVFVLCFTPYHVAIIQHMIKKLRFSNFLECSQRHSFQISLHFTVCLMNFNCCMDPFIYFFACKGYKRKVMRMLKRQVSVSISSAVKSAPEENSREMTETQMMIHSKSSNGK
APJ antagonist: antagonists of human APJ apelin receptor; P35414; CHO-K1 APJ beta-arrestin complementation, luminescence; inhibition, % at 20 µM; hit rate 0.32% among 330,000; AID 2521;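 active = inhibition above about 40% at 20 µM, limit read from the data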;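 note: cells challenged with 10 nM apelin-13 agonist together with compound; plate controls were apelin-13 plus DMSO wells for no effect and DMSO wells lacking apelin-13 for full effect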
CCR6 antagonist: antagonists of human CCR6 receptor. inhibition, % at 20 µM. hit rate 0.49% among 340,000. CHO-K1 CCR6 PathHunter beta-arrestin, luminescence, CCL20-stimulated;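 active = compounds whose inhibition of the agonist-driven luminescence signal at 20 µM reaches about 50%, limit read from the data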;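 note: cells stimulated with CCL20 at 14 nM final; plate controls were DMSO with CCL20 for no effect and DMSO without agonist for full effect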
Numbers without * were called inactive; . = no result shown. Rows were chosen to be rich in hits. Some 2.1% of all compounds tested hit in one or more screens of this group.

SMILES	APJ ag	m5-HT2A agonist	CXCR6 inh	EBI2 block	APJ antagonist	CCR6 antagonist
Cc1ccc(N=C2C(=O)Nc3ccccc32)cc1C	-9	10	10	0	14	52*
CCCS(=O)(=O)N1CCN(C(=O)c2cccnc2)CC1	1	-3	-6	-10	12	-11
Cc1ccc(S(=O)(=O)N2CCN(C(=O)COC(=O)COc3ccc(Br)cc3)CC2)c(C)c1	.	10	5	-10	.	-10
CN(Cc1ccccc1)C(=S)NC(=O)c1ccc(-c2ccccc2)cc1	-2	-3	32	8	32	57*
ON=C(c1ccccc1)c1ccc2c3c(cccc13)CC2	.	8	0	2	.	.
Cc1onc(-c2c(F)cccc2Cl)c1C(=O)Nc1cccc(S(=O)(=O)NCc2ccco2)c1	0	-1	12	-4	9	11
COc1cc(N/N=C(\C)c2ccc(O)c(C)c2)nc(-c2ccccc2)n1	-3	2	-21	57*	-12	-14
Cc1c(C(=O)NC(=S)Nc2ccc(NC(=O)c3cccs3)cc2)cccc1[N+](=O)[O-]	-6	-3	17	-4	21	58*
COc1ccc(NC(=S)N(CCO)Cc2cc3c(C)cc(C)cc3[nH]c2=O)cc1	1	-2	5	-10	1	16
Cc1c(Cl)cccc1N1C(=O)C(N2C(=O)c3cccc([N+](=O)[O-])c3C2=O)C1c1cccs1 (stereo not given)	0	0	-6	48*	-9	-37
C[N+]1=C(/C=C/Nc2ccccc2Cl)C(C)(C)c2ccccc21	1	5	-8	-1	-7	23
Cc1ccc(C(=O)CCC(=O)N2CCN(C/C=C/c3ccccc3)CC2)cc1	.	-4	-4	11	.	.
O=C(O)c1ccccc1NS(=O)(=O)c1cccc(-n2sc3ccccc3c2=O)c1	2	4	-18	96*	-34	-36
COc1ccc(C(=O)Nc2cnc3ccccn3c2=O)cc1	-5	2	-3	0	-30	-6
Cc1nn(Cc2ccc(F)cc2)c(C)c1NC(=O)c1cnn2c1NC(c1cccs1)CC2C(F)(F)F (stereo not given)	1	4	7	37*	-17	-2
COc1ccc(CNC(=O)c2cc3c(=O)n4ccccc4nc3n(Cc3cccnc3)c2=N)cc1	-4	3	3	6	15	17
COc1ccc(C)cc1N(CC(=O)N1CCCCCC1)S(=O)(=O)c1ccc(C)cc1	-6	-6	6	-5	-7	7
CCOC(=O)C(=Cc1ccc(OCc2ccc([N+](=O)[O-])cc2)c(OC)c1)C(=O)OCC	-2	6	9	54*	-2	9
O=C(CSC1=Nc2ccccc2C2CC=NN12)NCc1ccco1 (stereo not given)	-8	6	11	9	27	24
O=[N+]([O-])c1cccc(OCCCN2CCC(Cc3ccccc3)CC2)c1	.	-11	7	5	.	25
CCn1c(SCC(=O)Nc2ccc(OC)cc2)nnc1-c1ccco1	0	-1	-2	-11	10	-3
O=C1N(Cc2cccc(Cl)c2)C[C@@H]2C[C@@H](c3cccc4ncccc34)N3CCC[C@@]123	-1	-3	7	37	-5	24
COc1ccc2nc(SCC(=O)N3CCCCCC3)c(C#N)cc2c1	0	4	-11	8	9	13
Cn1c(N=Nc2ccc(N3CCOCC3)cc2)[n+](C)c2ccccc21	.	-13	54*	12	.	63*
O=C(CCc1ccccc1)NNC(=S)NC(=O)c1ccccc1	-3	2	26	-3	24	69*
SMILES	APJ ag	m5-HT2A agonist	CXCR6 inh	EBI2 block	APJ antagonist	CCR6 antagonist
Cc1ccc(NC(=O)CCNS(=O)(=O)c2ccc3c(c2)CCC(=O)N3)cc1	-6	2	-4	-1	0	3
Cc1nn(-c2ccccc2)c2sc(C(=O)N(CC(=O)NC(C)(C)C)Cc3ccco3)cc12	-2	-5	5	9	11	57*
Nc1c(S(=O)(=O)c2cccs2)c2nc3ccccc3nc2n1/N=C/c1cccc(O)c1	4	-1	11	58*	-3	-6
Cc1ccc(N=C2NC(=O)/C(=C\c3cccs3)S2)cc1C	-2	1	10	-5	-4	18
O=C(/C=C/c1cccs1)c1ccc(N2CCOCC2)cc1	-3	-1	1	45*	14	7
CCN1C=C(Cc2ccccc2C)C2=C(C1)C(c1ccccc1C)C(C#N)=C(N)O2 (stereo not given)	-1	3	14	28	-4	7
C=C1C(=O)O[C@H]2C[C@H]1[C@@H](OC(C)=O)C/C(C)=C/CC/C(C)=C\CC[C@]2(C)O	.	6	0	52*	.	3
Cc1c(N=NC2=C(O)CCCC2=O)c(=O)n(-c2ccccc2)n1C	-3	-7	49*	7	12	70*
CCN(c1ccc(NC(=O)COC(=O)c2ccc(C)c(S(=O)(=O)N3CCOCC3)c2)cc1)C(C)C	0	-2	4	6	10	0
Cc1cc(NC(=O)CC2CCCC2)n(-c2nc3ccccc3[nH]2)n1	-1	-1	31	5	14	22
Cc1ccc(C)c(OCCC(=O)OCC(=O)NCc2ccccc2)c1	-4	1	-6	3	12	5
O=[N+]([O-])c1cc(-c2nnc(Nc3ccccc3)c3ccccc23)ccc1N1CCOCC1	0	11	-2	17	22	14
O=[N+]([O-])c1cnc2ccccc2c1	5	-1	-24	-5	-52	3
O=C(NCCc1ccccc1F)C1CCC(=O)N(CCCN2CCCC2=O)C1 (stereo not given)	1	3	-2	-4	13	4
COC(CNC(=O)c1cccnc1)OC	-1	3	3	-12	-6	18
Cc1ccc(CNC(=O)C2CCCN(S(=O)(=O)c3c(C)n[nH]c3C)C2)cc1 (stereo not given)	2	0	2	-3	3	-6
COc1ccc(N2C(=O)CC(Sc3ncn[nH]3)C2=O)c(OC)c1 (stereo not given)	4	0	-4	-2	9	79*
Cc1ccccc1-c1nnc(SCC(=O)c2c(N)n(C3CC3)c(=O)[nH]c2=O)o1	-4	6	6	-4	22	5
COC(CNC(=O)c1ccc2c3c(onc13)-c1ccccc1C2=O)OC	8	-5	56*	13	-6	.
COc1ccccc1N1C(=O)CC(Sc2n[nH]c(-c3cccc(C)c3)n2)C1=O (stereo not given)	5	0	2	-9	1	75*
COc1ccccc1N1C(=O)C=C(Sc2nc(C)cc(C)n2)C1=O	-2	-2	11	3	-11	94*
Nc1nn(-c2ccccc2)c(N)c1N=Nc1ccccc1	5	-5	-2	7	-17	-3
Cc1c(C(=O)NC(=S)Nc2ccc3c4c(cccc24)CC3)cccc1[N+](=O)[O-]	-3	2	28	18	4	67*
